Converted amounts (≈) assume the structure as drawn.
Key:
[1] = tested on: MCF7; assay: Cytotoxicity against human MCF7 cells assessed as cell survival after 72 hrs by sulforhodamine B colorimetric assay; type: functional, cell-based; conditions: MCF7, 72 h
Procedure, shortened: (§1)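 SRB protein-stain assay: KB cells grown in RPMI 1640 and MCF-7 in DMEM, each with 10% FBS, 1% L-glutamine and 1% penicillin/streptomycin, at 37 °C. About 10,000 cells per well were left 24 h, then exposed 72 h to six concentrations ([…]), with DMSO ≤0.1%. Cells were TCA-fixed 1 h at 4 °C and stained 30 min at RT. OD was read at 490 nm, survival taken as % of untreated control, and each experiment run three times.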

[2] = tested on: KB; assay: Cytotoxicity against human KB cells assessed as cell survival after 72 hrs by sulforhodamine B colorimetric assay; type: functional, cell-based; procedure, shortened: as §1
[3] = tested on: Caco-2; assay: Cytotoxicity against human Caco2 cells at 100 uM; type: cell-based; conditions: caco-2, 100 µM
Procedure, shortened: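 Caco-2 monolayers were exposed for 2 h to compound at 100 µM in transport medium (HBSS with 10 mM HEPES, pH 7.4). This served as a pre-check before transport studies. Monolayer integrity was checked by TEER before and after the experiments.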

[4] = Apparent permeability from apical to basolateral side of the human Caco2 cells at 100 uM after 30 mins by HPLC method; type: ADME, cell-based; conditions: Caco-2
Procedure, shortened: (§2)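 Caco-2 monolayers grown on polycarbonate membranes (0.4 µm pores) and used 21 days post-seeding; only monolayers with TEER above 800 Ω·cm² were used. Cells washed and pre-incubated 30 min at 37 °C. Compound at 100 µM in HBSS with 10 mM HEPES, pH 7.4, added to the donor side; shaken at 37 °C. Acceptor sampled every 15 min and analysed by HPLC. Papp reported as mean ± SD, n = 3.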

[5] = Apparent permeability from basolateral to apical side of the human Caco2 cells at 100 uM after 30 mins by HPLC method; type: ADME, cell-based; conditions: Caco-2; procedure, shortened: as §2
[6] = Oral bioavailability in human; type: ADME, organism-based; conditions: in vivo

CNP(=O)(CCl)OC[C@H]1O[C@@H](n2cc(C)c(=O)[nH]c2=O)C[C@@H]1N=[N+]=[N-] (some centres not stated) gave an IC50 [1] of 63.2 mg/L (≈ 161 µM) and an IC50 [2] of 52 mg/L (≈ 132 µM).

With CCNP(=O)(CCl)OC[C@H]1O[C@@H](n2cc(C)c(=O)[nH]c2=O)C[C@@H]1N=[N+]=[N-] (some centres not stated) the IC50 [1] was over 100 mg/L and the IC50 [2] was over 100 mg/L.

In the case of CCCNP(=O)(CCl)OC[C@H]1O[C@@H](n2cc(C)c(=O)[nH]c2=O)C[C@@H]1N=[N+]=[N-] (some centres not stated), the IC50 [1] was 3.7 mg/L (≈ 8.79 µM), the Activity [3] was “Non-toxic” and the Papp A→B at 0.5 h, 100 µM [4] was 32.2 nm/s. The IC50 [2] was 5.8 mg/L (≈ 13.8 µM) and the Papp B→A at 0.5 h, 100 µM [5] was 161 nm/s.

Work on CCCCNP(=O)(CCl)OC[C@H]1O[C@@H](n2cc(C)c(=O)[nH]c2=O)C[C@@H]1N=[N+]=[N-] (some centres not stated) yielded an IC50 [1] of 82 mg/L (≈ 189 µM) and an IC50 [2] of 77 mg/L (≈ 177 µM).

With Cc1cn([C@H]2C[C@H](N=[N+]=[N-])[C@@H](COP(=O)(CCl)NC(C)C)O2)c(=O)[nH]c1=O (some centres not stated) the IC50 [1] was 12.8 mg/L (≈ 30.4 µM), the Activity [3] was “Non-toxic” and the Papp A→B at 0.5 h, 100 µM [4] was 33.6 nm/s. It also gave an IC50 [2] of 12.1 mg/L (≈ 28.8 µM) and a Papp B→A at 0.5 h, 100 µM [5] of 180 nm/s.

With C=CCNP(=O)(CCl)OC[C@H]1O[C@@H](n2cc(C)c(=O)[nH]c2=O)C[C@@H]1N=[N+]=[N-] (some centres not stated) the IC50 [1] was 34 mg/L (≈ 81.2 µM) and the IC50 [2] was 47 mg/L (≈ 112 µM).

Work on Cc1cn([C@H]2C[C@H](N=[N+]=[N-])[C@@H](COP(=O)(CCl)NCCc3ccccc3)O2)c(=O)[nH]c1=O (some centres not stated) yielded an IC50 [1] of over 100 mg/L and an IC50 [2] of over 100 mg/L.

For Cc1cn([C@H]2C[C@H](N=[N+]=[N-])[C@@H](COP(=O)(CCl)NCCc3c[nH]c4ccccc34)O2)c(=O)[nH]c1=O (some centres not stated), the IC50 [1] was over 100 mg/L and the IC50 [2] was 80 mg/L (≈ 153 µM).

With Cc1cn([C@H]2C[C@H](N=[N+]=[N-])[C@@H](COP(=O)(CCl)N(C)C)O2)c(=O)[nH]c1=O (some centres not stated) the IC50 [1] was 22.8 mg/L (≈ 56.1 µM) and the IC50 [2] was 65 mg/L (≈ 160 µM).

With CCN(CC)P(=O)(CCl)OC[C@H]1O[C@@H](n2cc(C)c(=O)[nH]c2=O)C[C@@H]1N=[N+]=[N-] (some centres not stated) the IC50 [1] was 67 mg/L (≈ 154 µM) and the IC50 [2] was 85 mg/L (≈ 195 µM).

In the case of Nc1ccn([C@@H]2O[C@H](CO)[C@@H](O)[C@@H]2O)c(=O)n1 [CYTARABINE], the IC50 [1] was 0.93 mg/L (≈ 3.82 µM) and the IC50 [2] was 0.99 mg/L (≈ 4.07 µM).

For Cc1cn([C@H]2C[C@H](N=[N+]=[N-])[C@@H](CO)O2)c(=O)[nH]c1=O [ZIDOVUDINE], the IC50 [1] was 2.6 mg/L (≈ 9.73 µM), the Papp A→B at 0.5 h, 100 µM [4] was 28.5 nm/s and the IC50 [2] was 3.12 mg/L (≈ 11.7 µM). The bioavailability [6] was 63%.

Source: ChEMBL document CHEMBL1914360, “Synthesis and anticancer activity of 5'-chloromethylphosphonates of 3'-azido-3'-deoxythymidine (AZT)” (Bioorg Med Chem, 2011)
